T cruzi intra: blocks T. cruzi growth inside host cells; 4.9% of 22,000 active; activity score (inhibition), % at 5.01 µM; intracellular Trypanosoma cruzi in host cells, plate reader; AID 651903; in the data active means activity score above about 55%;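 further: parasites and compound incubated about four days before reading; 0% = median of neutral control wells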
INS-1E ATP HTS: preserves ATP levels in cytokine-treated INS-1E cells | INS-1E cytokine-induced death, ATP luminescence, 48 h; normalised: neutral wells 0, positive control 100 | protection from cytokine-induced ATP loss, % at 10 µM | 0.1% of 20,000 active | AID 488910;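 active means mean replicate protection from cytokine-induced ATP loss at least 50% and at least 75% of replicates each reaching 50%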
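Material: INS-1E rat cells; Quantity: 8000 cells/well; Buffer or medium: phenol-red-free RPMI with 5% fetal bovine serum; Probe or stimulus: cytokine cocktail of IFN-γ, TNF-α and IL-1β; Compound dosing: single test concentration per compound, delivered by pin transfer; Incubation: 48 h co-treatment, 10 min post-lysis read; Signal: CellTiter-Glo luminescence.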
A1 apoptosis 2: blocks A1, raising caspase activity. MEF A1-2A-BIM cells, caspase-Glo luminescence, 3 h; percent of clofoctol response, DMSO zero. AID 2465. 24,000 tested, under 10 active. caspase activation, % (no concentration beside the values); in the data active means caspase activation above about 5.9%
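System: mouse embryonic fibroblasts co-expressing A1 and BIM (A1-2A-BIM), primed for A1 dependence; amount: 2500 cells/well; doses: 50 nL pinned compound; schedule: cells settled overnight, compound exposure 3 h at 37 °C, 5% CO2; detection: Caspase-Glo 3/7 luminescence, 1 h at room temperature; read-out: Caspase-3/7 activation, seen as rise in luminescence signal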
The depositor's hits bear a star; . = not tested or not shown. Many of the other results were omitted from the sample, so hits are more common in it than they were.

SMILES | T cruzi intra | INS-1E ATP HTS | A1 apoptosis 2
C[C@@H]1CCCCO[C@@H](CN(C)S(=O)(=O)c2ccc(Cl)cc2)[C@@H](C)CN([C@H](C)CO)C(=O)c2cc(NC(=O)Nc3ccc(C(F)(F)F)cc3)ccc2O1 | 51 | -9 | .
C[C@@H]1CCCCO[C@@H](CN(C)Cc2ccccc2)[C@@H](C)CN([C@H](C)CO)C(=O)c2cc(NC(=O)Nc3cccc4ccccc34)ccc2O1 | 57* | 1 | 0
CO[C@H]1O[C@H](CO)[C@@H](OC(=O)Nc2ccccc2)[C@H](OC(=O)Nc2ccccc2)[C@@H]1OC(=O)Nc1ccccc1 | . | . | 0
C[C@@H]1CN([C@H](C)CO)C(=O)c2cccc(NC(=O)NC3CCCCC3)c2O[C@H]1CN(C)Cc1ccc(-c2ccccc2)cc1 | 34 | -7 | .
C[C@H](CO)N1C[C@H](C)[C@H](CN(C)Cc2ccc(C(F)(F)F)cc2)Oc2c(NC(=O)CCCCCC(=O)Nc3ccccc3N)cccc2C1=O | 73* | 9 | 1
C[C@@H]1CN([C@@H](C)CO)C(=O)c2cccc(NC(=O)Nc3ccc4c(c3)OCO4)c2O[C@@H]1CN(C)Cc1ccc(C(=O)O)cc1 | -17 | 3 | .
C[C@H]1CN([C@@H](C)CO)C(=O)c2cccc(NC(=O)Nc3ccc(C(F)(F)F)cc3)c2O[C@@H]1CN(C)C | 38 | -12 | 0
O=C1c2ccccc2C(=O)N1[C@@H]1CCCN(Cc2ccc(OCCO)cc2)C1 | . | . | 1
C[C@@H]1CN([C@@H](C)CO)C(=O)c2cccc(NS(=O)(=O)c3ccccc3)c2O[C@@H]1CN(C)CC1CC1 | 57* | 10 | 0
C[C@@H]1CN([C@@H](C)CO)C(=O)c2cccc(NC(=O)NC3CCCCC3)c2O[C@H]1CN(C)C(=O)Nc1ccccc1 | 0 | -4 | -1
C[C@H]1CN([C@@H](C)CO)C(=O)Cc2cc(NC(=O)Cc3ccccc3)ccc2O[C@@H]1CN(C)Cc1ccc2c(c1)OCO2 | 57* | -4 | 1
C[C@@H]1CN([C@@H](C)CO)C(=O)c2cccc(NC(=O)c3nc4ccccc4s3)c2O[C@H]1CN(C)Cc1ccccc1 | 37 | -14 | 0
COc1ccc(NC(=O)Nc2cccc3c2O[C@@H](CN(C)Cc2ccc(C(F)(F)F)cc2)[C@H](C)CN([C@H](C)CO)C3=O)cc1 | 5 | -6 | .
C[C@H](CO)N1C[C@H](C)[C@H](CN(C)Cc2ccccc2)Oc2ccc(N(C)C)cc2CC1=O | 4 | -2 | 0
C[C@@H]1CCCCO[C@H](CN(C)C(=O)Nc2ccc(C(F)(F)F)cc2)[C@@H](C)CN([C@H](C)CO)C(=O)c2cc(NC(=O)Cc3ccccc3)ccc2O1 | 71* | -20 | -2
C[C@@H]1CN([C@H](C)CO)C(=O)c2cccc(NC(=O)NC3CCCCC3)c2O[C@@H]1CN(C)Cc1ccc(C(=O)Nc2ccccc2N)cc1 | 67* | 17 | 1
O=C(CCCCCC(=O)N/N=C/CCC1CCCCC1)NO | . | . | 1
O=C1CS(=O)(=O)C(c2ccccc2)N1c1ccccc1 (stereo unspecified) | . | . | 0
C[C@H](CO)N1C[C@H](C)[C@H](CN(C)Cc2ccc(Cl)c(Cl)c2)Oc2c(NC(=O)c3cnccn3)cccc2C1=O | 43 | -23 | .
C[C@H]1CN([C@@H](C)CO)C(=O)c2cc(NC(=O)Nc3cccc4ccccc34)ccc2O[C@@H]1CN(C)Cc1ccc(Cl)c(Cl)c1 | 65* | -35 | 0
CC(C)=CCC[C@@H](C)C/C=N/NC(=O)c1ccc(C(=O)NO)cc1 | 3 | -12 | 0
COc1ccc(NCc2ccc(C(=O)Nc3ccccc3N)cc2)cc1OC | . | . | 0
C[C@@H]1CN([C@@H](C)CO)C(=O)c2cccc(NC(=O)Nc3ccc(C(F)(F)F)cc3)c2O[C@@H]1CN(C)C(=O)Nc1cccc2ccccc12 | -27 | -59 | 0
COc1ccc(CN(C)C[C@H]2OCCCC[C@@H](C)Oc3ccc(NC(=O)Nc4ccc(C(F)(F)F)cc4)cc3C(=O)N([C@H](C)CO)C[C@@H]2C)cc1 | 67* | -33 | .
O=C(CCCCCCC(=O)Nc1ccccc1O)N/N=C/c1ccc(C(=O)O)cc1 | -10 | -1 | .
C[C@@H]1CN([C@H](C)CO)C(=O)Cc2cc(NC(=O)C3CCCCC3)ccc2O[C@H]1CN(C)Cc1ccc(Cl)c(Cl)c1 | 50 | -31 | .
Cc1ccc(S(=O)(=O)N(C)C[C@H]2Oc3ccc(NS(=O)(=O)c4ccc(F)cc4)cc3CC(=O)N([C@H](C)CO)C[C@H]2C)cc1 | 63* | -4 | 1
C[C@@H]1CN([C@H](C)CO)C(=O)c2cccc(NC(=O)CCCCCC(=O)Nc3ccccc3N)c2O[C@H]1CN(C)Cc1ccc(Cl)c(Cl)c1 | . | . | -2

Assay outcomes from PubChem BioAssay.
